Laboratory results published in ChEMBL document CHEMBL2057191, “Synthesis, structure-activity relationship, and pharmacological studies of novel melanin-concentrating hormone receptor 1 antagonists 3-aminomethylquinolines: reducing human ether-a-go-go-related gene (hERG) associated liabilities” (J Med Chem, 2012).

How the values were obtained:
[1] = target: T1, Melanin-concentrating hormone receptor 1 (Homo sapiens, UniProt Q99705); assay: Displacement of [125I]MCH from human MCHR1 expressed in CHO cells after 60 mins by liquid scintillation counting; assay type: cell-based
Procedure, shortened: (§1)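 Membrane homogenates from CHO cells stably expressing human or rat MCHR1 in 25 mM Tris-HCl pH 7.5 with EDTA, BSA and protease inhibitors. Membrane protein 2 μg/mL (human) or 4 μg/mL (rat). Nonspecific binding defined with 0.3 μM MCH(1–19). Filter radioactivity counted. IC50 from one experiment in duplicate.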

[2] = Lipophilicity, log D of the compound at pH 7.4; assay type: physicochemical; conditions: buffer
[3] = target: Melanin-concentrating hormone receptor 1 (Rattus norvegicus, UniProt P97639); assay: Displacement of [125I]MCH from rat MCHR1 expressed in CHO cells after 60 mins by liquid scintillation counting; assay type: cell-based; procedure, shortened: as §1
[4] = target: Voltage-gated inwardly rectifying potassium channel KCNH2 (Homo sapiens, UniProt Q12809); assay: Inhibition of human ERG expressed in HMZ/CHO.8B4 cells assessed as inhibition of Rb+ efflux at 30 uM after 30 mins by flame atomic absorption spectrometer analysis relative to astemizole; assay type: cell-based; conditions: 0.5 h
Procedure, shortened: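 HMZ/CHO.8B4 cells stably expressing hERG, 4 × 10⁴ cells/well, 24 h on collagen, Rb-loaded 3 h at 37 °C (5.4 mM RbCl, pH 7.4). Compound added for 30 min (n = 7), then 5 min stimulation with 50 mM KCl. Supernatant and lysate Rb⁺ read by flame atomic absorption. Fractional efflux normalized to background and maximum; astemizole as 0, vehicle as 1.0.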

[5] = target: T1, Melanin-concentrating hormone receptor 1; assay: Antagonist activity at human MCHR1 expressed in CHO cells assessed as inhibition of MCH-stimulated arachidonic acid release after 45 mins by liquid scintillation counting; assay type: functional, cell-based
[6] = target: hERG (KCNH2) (Homo sapiens, UniProt Q12809); assay: Inhibition of human ERG expressed in HMZ/CHO.8B4 cells at 10 uM by patch clamp assay; assay type: cell-based; conditions: HMZ/CHO.8B4 cells expressing human ERG
[7] = Volume of distribution at steady state in Sprague-Dawley rat at 1 mg/kg, iv; assay type: ADME, organism-based; set-up: dose 1 mg/kg, route intravenous; conditions: in vivo, read-out: Vdss
Procedure, shortened: (§2)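 Male Sprague-Dawley rats, 8 weeks old, given intravenous dose.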

[8] = test system: Rattus norvegicus; assay: Antiobesity activity in po dosed diet induced obese F344 rat model assessed as inhibition of food intake administered qd for 2 days; assay type: functional, organism-based
Procedure, shortened: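 Male F344/Jcl rats, 32 weeks old, on high-fat diet from 5 weeks of age, housed singly on a 7:00–19:00 light cycle, habituated to oral water dosing, grouped by food intake and body weight (n = 6). Dosed orally at 1, 3, 5 or 10 mg/kg in 0.5% methylcellulose (2 mL/kg) at 5:00 p.m. on days 0 and 1. Cumulative intake on days 1 and 2 expressed as ratio to vehicle group; Williams test.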

[9] = Bioavailability in Sprague-Dawley rat; assay type: ADME, organism-based; conditions: in vivo
[10] = AUC (0 to 24 hrs) in Sprague-Dawley rat at 3 mg/kg, po; assay type: ADME, organism-based; set-up: time < 24 hr, dose 3 mg/kg, route oral; conditions: plasma
Procedure, shortened: (§3)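 Male Sprague-Dawley rats, 8 weeks old, given oral dose.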

[11] = Cmax in Sprague-Dawley rat plasma at 3 mg/kg, po; assay type: ADME, organism-based; set-up: dose 3 mg/kg, route oral; procedure, shortened: as §3
[12] = Total clearance in Sprague-Dawley rat plasma at 1 mg/kg, iv; assay type: ADME, organism-based; set-up: dose 1 mg/kg, route intravenous; procedure, shortened: as §2
[13] = Tmax in Sprague-Dawley rat at 3 mg/kg, po; assay type: ADME, organism-based; set-up: dose 3 mg/kg, route oral; conditions: in vivo; procedure, shortened: as §3

Sequence of hERG (KCNH2) (Q12809 whole entry): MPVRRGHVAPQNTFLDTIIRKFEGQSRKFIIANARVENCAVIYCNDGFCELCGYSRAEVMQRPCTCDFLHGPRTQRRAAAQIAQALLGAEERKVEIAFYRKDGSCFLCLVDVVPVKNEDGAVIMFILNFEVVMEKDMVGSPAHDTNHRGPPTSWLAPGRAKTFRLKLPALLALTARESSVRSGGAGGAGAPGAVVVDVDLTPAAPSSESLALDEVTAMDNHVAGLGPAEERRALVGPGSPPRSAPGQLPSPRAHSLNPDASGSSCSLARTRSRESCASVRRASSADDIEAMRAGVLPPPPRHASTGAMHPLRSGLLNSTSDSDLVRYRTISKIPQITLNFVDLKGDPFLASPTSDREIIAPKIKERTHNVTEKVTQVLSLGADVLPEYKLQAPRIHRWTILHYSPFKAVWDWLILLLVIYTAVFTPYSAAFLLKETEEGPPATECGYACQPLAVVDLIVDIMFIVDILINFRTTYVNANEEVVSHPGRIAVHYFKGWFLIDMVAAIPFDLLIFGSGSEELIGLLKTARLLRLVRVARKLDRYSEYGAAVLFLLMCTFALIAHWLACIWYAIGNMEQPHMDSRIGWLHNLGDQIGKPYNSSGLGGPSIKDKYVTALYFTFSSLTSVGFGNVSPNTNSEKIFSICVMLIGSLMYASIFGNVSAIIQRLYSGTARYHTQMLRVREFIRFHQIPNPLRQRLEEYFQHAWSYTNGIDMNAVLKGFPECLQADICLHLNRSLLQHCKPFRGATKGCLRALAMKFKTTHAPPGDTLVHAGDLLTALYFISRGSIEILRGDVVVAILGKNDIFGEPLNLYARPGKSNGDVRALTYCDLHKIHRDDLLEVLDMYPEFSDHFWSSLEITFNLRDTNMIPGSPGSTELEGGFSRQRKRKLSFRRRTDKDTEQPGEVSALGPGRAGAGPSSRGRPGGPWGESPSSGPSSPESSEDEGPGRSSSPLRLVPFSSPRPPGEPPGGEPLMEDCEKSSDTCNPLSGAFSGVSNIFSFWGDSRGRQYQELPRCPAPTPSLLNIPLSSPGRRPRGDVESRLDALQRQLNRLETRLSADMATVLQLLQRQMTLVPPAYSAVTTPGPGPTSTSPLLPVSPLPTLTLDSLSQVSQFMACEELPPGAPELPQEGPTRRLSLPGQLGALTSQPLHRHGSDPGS
Sequence of Voltage-gated inwardly rectifying potassium channel KCNH2 (Q12809 whole entry): as above
T1 sequence (Q99705 whole entry): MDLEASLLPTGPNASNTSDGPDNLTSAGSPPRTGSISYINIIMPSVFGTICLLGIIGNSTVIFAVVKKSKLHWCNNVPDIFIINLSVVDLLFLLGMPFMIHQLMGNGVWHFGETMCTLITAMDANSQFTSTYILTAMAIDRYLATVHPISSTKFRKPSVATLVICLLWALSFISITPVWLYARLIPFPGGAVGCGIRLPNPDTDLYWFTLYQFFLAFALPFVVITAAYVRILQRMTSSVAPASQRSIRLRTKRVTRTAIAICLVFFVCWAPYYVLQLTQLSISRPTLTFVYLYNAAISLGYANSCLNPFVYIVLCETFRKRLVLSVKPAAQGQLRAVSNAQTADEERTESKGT
Sequence of Melanin-concentrating hormone receptor 1 (Rattus norvegicus, UniProt P97639) (P97639 whole entry): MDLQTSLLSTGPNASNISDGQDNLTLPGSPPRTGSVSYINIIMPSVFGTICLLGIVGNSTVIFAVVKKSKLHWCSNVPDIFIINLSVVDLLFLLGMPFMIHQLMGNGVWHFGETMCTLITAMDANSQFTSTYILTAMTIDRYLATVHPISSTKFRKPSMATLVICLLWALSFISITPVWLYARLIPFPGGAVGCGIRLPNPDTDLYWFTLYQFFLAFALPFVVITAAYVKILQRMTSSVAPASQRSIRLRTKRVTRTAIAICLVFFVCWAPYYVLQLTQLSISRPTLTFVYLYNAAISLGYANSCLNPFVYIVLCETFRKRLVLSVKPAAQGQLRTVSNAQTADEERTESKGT

Row | Compound | IC50 [1] [nM] | logD [2] | IC50 [3] [nM] | Ratio [4] | IC50 [5] [nM] | inhibition at 10 µM [6] [%] | further results
1 | Cc1c(NC(=O)c2ccc(OCC3CC3)cc2)ccc2cc(CN3CCCC3)cnc12 | 1.8 | 2.77 | 1.6 | 0.9 | 4.3 | – | –
2 | Cc1c(NC(=O)c2ccc(OCC3CC3)cc2)ccc2cc(C(C)NCCO)cnc12 (racemic) | – | – | – | – | – | 84.8 | –
3 | CC(=O)NCCNC(C)c1cnc2c(C)c(NC(=O)c3ccc(OCC4CC4)cc3)ccc2c1 (racemic) | – | – | – | – | – | 29.3 | –
4 | Cc1c(NC(=O)c2ccc(OCC(C)C)cc2)ccc2cc(CN3CCCC3)cnc12 | 4.4 | 3.35 | 6.7 | 0.7 | – | – | –
5 | Cc1c(NC(=O)c2ccc(OCC3CC3)cc2)ccc2cc([C@H](C)N3CCCC3)cnc12 | 3.4 | 2.99 | 8 | 0.85 | 4 | – | –
6 | Cc1c(NC(=O)c2ccc(OCC3CC3)cc2)ccc2cc(C(C)N3CCCC3)cnc12 (racemic) | 1.7 | 3 | 4.2 | 1.02 | 6.4 | – | –
7 | Cc1c(NC(=O)c2ccc(OCC3CC3)cc2)ccc2cc(C(C)N3CCCCCC3)cnc12 (racemic) | 2 | 3.91 | 5.6 | 0.73 | 3.4 | – | –
8 | CC(=O)NCCN[C@H](C)c1cnc2c(C)c(NC(=O)c3ccc(OCC4CC4)cc3)ccc2c1 | – | – | – | – | – | 33.2 | Vd [7]: 1.21 L/kg; inhibition [8]: Dose-dependent effect; bioavailability [9]: 43%; AUC(0-t) at 24 h [10]: 1940 ng·h/mL; Cmax [11]: 274 ng/mL; clearance [12]: 11.5 mL/min/kg; Tmax [13]: 4 h
9 | Cc1c(NC(=O)c2ccc(OCC3CC3)cc2)ccc2cc(C(C)NCC(C)(C)O)cnc12 (racemic) | 1.5 | 2.67 | 2.7 | – | 6.4 | 63.3 | –
10 | Cc1c(NC(=O)c2ccc(-c3ccc(F)cc3)cc2)ccc2cc(CN3CCCC3)cnc12 | – | 2.77 | 1 | 0.17 | – | 93.8 | –
11 | Cc1c(NC(=O)c2ccc(OCC3CC3)cc2)ccc2cc(CN3CCCC3C)cnc12 (racemic) | 2.5 | – | 6.7 | – | – | – | –
12 | Cc1c(NC(=O)c2ccc(OCC3CC3)cc2)ccc2cc(C(C)N3CC[C@H](O)C3)cnc12 (mixture of isomers) | – | – | – | – | – | 58.4 | –
13 | Cc1c(NC(=O)c2ccc(OCC3CC3)cc2)ccc2cc([C@@H](C)N3CCCC3)cnc12 | 1.1 | 2.99 | 1.9 | 1.11 | 2.9 | 88.1 | –
14 | CCCCCC(=O)c1ccc(C(=O)Nc2ccc3cc(CN4CCCC4)cnc3c2C)cc1 | 170 | 3.5 | – | 0.48 | – | – | –
15 | CC(=O)NCCN[C@@H](C)c1cnc2c(C)c(NC(=O)c3ccc(OCC4CC4)cc3)ccc2c1 | – | – | – | – | – | 33.3 | –
